# Assay results collected from several papers.
# Target: RAC-beta serine/threonine-protein kinase (AKT2, Homo sapiens, UniProt P31751)
Compound,read-out,mode,method,tested at,endpoint,result
CCCCC(=O)Nc1ccc(-c2ccc3ncn(CCC)c(=O)c3c2)cn1,binding,,competition with immobilised ligand,0.5 µM,remaining binding,100%
CN1CCN(C(=O)c2ccc(NC(=O)Nc3ccc(N(C)c4ccnc(Nc5ccc(CS(C)(=O)=O)cc5)n4)cc3)cc2)CC1,binding,,,1 µM,remaining binding,100%
N#Cc1ccc(NC(=O)Nc2ccccc2)cc1,cell-free assay,,competition with immobilised ligand,25 µM,remaining binding,92%
C[C@H]1CC[C@H](n2c3cnccc3c3cnc(Nc4ccc5c(n4)CCN(C(=O)CO)C5)nc32)CC1,cell-free assay,,,1 µM,remaining signal,100%
CC#CC(=O)N1CCC[C@H]1c1nc(-c2ccc(C(=O)Nc3ccccn3)cc2)c2c(N)nccn12,enzyme activity,inhibitor,,1 µM,inhibition,0%
Cc1cc(-c2ccnc3[nH]cc(F)c23)cc(F)c1[C@@]1(O)[C@H](C)CN(C2CCS(=O)(=O)CC2)C[C@@H]1C,enzyme activity,inhibitor,,15 nM,remaining activity,93%
C1=C/COCc2cc(ccc2OCCN2CCCC2)Nc2nccc(n2)-c2cccc(c2)COC/1,binding,,,0.1 µM,remaining binding,100%
C#Cc1cnc(Nc2ccnc(CO)c2)nc1Nc1ccccc1S(C)(=O)=NC#N (stereo not shown),cell-free assay,,,1 µM,remaining signal,100%
C=CC(=O)N1CCC([C@@H]2CCNc3c(C(N)=O)c(-c4ccc(Oc5ccccc5)cc4)nn32)CC1,enzyme activity,inhibitor,,1 µM,inhibition,1%
COc1ccc2oc(-c3ccc4nc(N)oc4c3)c/c(=N\c3ccccc3NC(=O)CCN)c2c1,binding,,,1 µM,remaining binding,93%
